Source: ChEMBL document CHEMBL1268967, “Synthesis and biological evaluation of furoxan-based nitric oxide-releasing derivatives of glycyrrhetinic acid as anti-hepatocellular carcinoma agents” (Bioorg Med Chem Lett, 2010)
pIC50: −log10 of the molar value. Calls of active or inactive are those of the source. The calls are words filed in the database; no cut-off is given here.

How the values were obtained:
[1] = Antiproliferative activity against human L02 cells at 10 uM after 24 hrs by MTT assay; type: cell-based; settings: for inhibition at 24 h, 10 µM: L02 cells; for Activity: l02, 24 h, 10 µM
In short: (§1)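 Cells cultured in DMEM with 10% heat-inactivated fetal calf serum at 37 °C, 5% CO2, plated overnight and then exposed to 10 µM compound for 24 h. MTT was added for the last 4 h, formazan dissolved in DMSO and read at 570 nm. Values are mean % cytotoxicity ± SD from three separate experiments.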

HepG2 [2] = experiment: Antiproliferative activity against human HepG2 cells after 24 hrs by MTT assay; type: functional, cell-based; settings: HepG2, 24 h
In short: (§2)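 Cells grown in DMEM with 10% heat-inactivated fetal calf serum at 37 °C, 5% CO2; 3 × 10^5 cells/well plated overnight, then exposed in triplicate to a range of concentrations for 24 h. MTT (5 mg/mL) was added for the final 4 h, formazan dissolved in DMSO, absorbance at 570 nm. IC50 is the mean of dose–response curves from at least three independent experiments.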

Bel-7402 [3] = experiment: Antiproliferative activity against human Bel7402 cells after 24 hrs by MTT assay; type: functional, cell-based; settings: Bel-7402, 24 h; in short: as §2
Bel-7402 [4] = experiment: Antiproliferative activity against human Bel7402 cells at 10 uM after 24 hrs by MTT assay; type: functional; settings: for inhibition of growth at 10 µM: Bel-7402, 24 h, read-out: GI; in short: as §1
HepG2 [5] = experiment: Induction of nitric oxide release in human HepG2 cells at 100 uM […] by Griess assay; type: functional, cell-based
Bel-7402 [6] = experiment: Induction of nitric oxide release in human Bel7402 cells at 100 uM […] by Griess assay; type: functional, cell-based
[7] = Toxicity in human L02 cells assessed as induction of nitric oxide release at 100 uM […] by Griess assay; type: cell-based; settings: l02, 100 µM
Bel-7402 [8] = experiment: Induction of nitric oxide release in human Bel7402 cells at 5 uM for 24 hrs pretreated with hemoglobin for 1 hr by Griess assay; type: functional, cell-based
In short: (§3)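 BEL-7402 cells in 24-well plates were pretreated in triplicate with hemoglobin (0, 1, 5, 10 or 20 µM) for 1 h, then given compound at 5 or 10 µM for 24 h. NO in the cells was measured by Griess assay and reported as mean concentration for each condition.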

Bel-7402 [9] = experiment: Antiproliferative activity against human Bel7402 cells at 5 uM for 24 hrs pretreated with hemoglobin for 1 hr by MTT assay; type: functional, cell-based
In short: (§4)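 BEL-7402 cells in 24-well plates were pretreated in triplicate with hemoglobin (0, 1, 5, 10 or 20 µM) for 1 h as an NO scavenger. Compound was then added at 5 or 10 µM for 24 h and cytotoxicity read by MTT. Data are mean % cytotoxicity for each condition.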

Bel-7402 [10] = experiment: Induction of nitric oxide release in human Bel7402 cells at 10 uM for 24 hrs pretreated with hemoglobin for 1 hr by Griess assay; type: functional, cell-based; in short: as §3
Bel-7402 [11] = experiment: Antiproliferative activity against human Bel7402 cells at 10 uM for 24 hrs pretreated with hemoglobin for 1 hr by MTT assay; type: functional, cell-based; in short: as §4

With `CC1(C)[C@@H](O)CC[C@]2(C)[C@H]3C(=O)C=C4[C@@H]5C[C@@](C)(C(=O)NCC(=O)OCC#CCOc6no[n+]([O-])c6S(=O)(=O)c6ccccc6)CC[C@]5(C)CC[C@@]4(C)[C@]3(C)CC[C@@H]12` the inhibition at 24 h, 10 µM [1] was less than 18%, the pIC50 (HepG2 [2]) was 5.47 and the pIC50 (Bel-7402 [3]) was 6.08. The inhibition of growth at 10 µM (Bel-7402 [4]) was greater than 83.5%, the Activity (HepG2 [5]) was “Active” and the Activity (Bel-7402 [6]) was “Active”. For the same compound, the Activity [7] was “Non-toxic”.

`CC(=O)O[C@H]1CC[C@]2(C)[C@H]3C(=O)C=C4[C@@H]5C[C@@](C)(C(=O)OCCOc6no[n+]([O-])c6S(=O)(=O)c6ccccc6)CC[C@]5(C)CC[C@@]4(C)[C@]3(C)CC[C@H]2C1(C)C` showed a pIC50 (HepG2 [2]) of 4.83 and a pIC50 (Bel-7402 [3]) of 5.42.

`COc1cccc2c1C(=O)c1c(O)c3c(c(O)c1C2=O)C[C@@](O)(C(=O)CO)C[C@@H]3O[C@H]1C[C@H](N)[C@H](O)[C@H](C)O1` [DOXORUBICIN] showed a pIC50 (HepG2 [2]) of 5.69 and a pIC50 (Bel-7402 [3]) of 6.05.

`CC(=O)O[C@H]1CC[C@]2(C)[C@H]3C(=O)C=C4[C@@H]5C[C@@](C)(C(=O)NCC(=O)OCCOCCOc6no[n+]([O-])c6S(=O)(=O)c6ccccc6)CC[C@]5(C)CC[C@@]4(C)[C@]3(C)CC[C@H]2C1(C)C` showed a pIC50 (HepG2 [2]) of 5.19 and a pIC50 (Bel-7402 [3]) of 5.02.

Compound `CC1(C)[C@@H](O)CC[C@]2(C)[C@H]3C(=O)C=C4[C@@H]5C[C@@](C)(C(=O)NCC(=O)OCCCOc6no[n+]([O-])c6S(=O)(=O)c6ccccc6)CC[C@]5(C)CC[C@@]4(C)[C@]3(C)CC[C@@H]12` has an inhibition at 24 h, 10 µM [1] of less than 18%, a pIC50 (HepG2 [2]) of 5.42 and a pIC50 (Bel-7402 [3]) of 6.37. For the same compound, the inhibition of growth at 10 µM (Bel-7402 [4]) was greater than 83.5%, the Activity (HepG2 [5]) was “Active” and the Activity (Bel-7402 [6]) was “Active”. For the same compound, the Activity [7] was “Non-toxic”.

For `O=S(=O)(c1ccccc1)c1c(OCCCO)no[n+]1[O-]`, the Activity [1] was “Toxic” and the “growth inhibition (GI)” value (Bel-7402 [4]) was “Active”.

`CC1(C)[C@@H](O)CC[C@]2(C)[C@H]3C(=O)C=C4[C@@H]5C[C@@](C)(C(=O)NCC(=O)OCCOCCOc6no[n+]([O-])c6S(=O)(=O)c6ccccc6)CC[C@]5(C)CC[C@@]4(C)[C@]3(C)CC[C@@H]12` gave a pIC50 (HepG2 [2]) of 5.29 and a pIC50 (Bel-7402 [3]) of 5.42.

In the case of `CC(=O)O[C@H]1CC[C@]2(C)[C@H]3C(=O)C=C4[C@@H]5C[C@@](C)(C(=O)OCCCOc6no[n+]([O-])c6S(=O)(=O)c6ccccc6)CC[C@]5(C)CC[C@@]4(C)[C@]3(C)CC[C@H]2C1(C)C`, the pIC50 (HepG2 [2]) was 4.94 and the pIC50 (Bel-7402 [3]) was 4.81.

`COC(=O)[C@@]1(C)CC[C@]2(C)CC[C@]3(C)C(=CC(=O)[C@@H]4[C@@]5(C)CC[C@H](OC(=O)CCC(=O)NCCOc6no[n+]([O-])c6S(=O)(=O)c6ccccc6)C(C)(C)[C@@H]5CC[C@]43C)[C@@H]2C1` gave a pIC50 (HepG2 [2]) of 5.54 and a pIC50 (Bel-7402 [3]) of 5.53.

For `COC(=O)[C@@]1(C)CC[C@]2(C)CC[C@]3(C)C(=CC(=O)[C@@H]4[C@@]5(C)CC[C@H](OC(=O)CCC(=O)OCCCOc6no[n+]([O-])c6S(=O)(=O)c6ccccc6)C(C)(C)[C@@H]5CC[C@]43C)[C@@H]2C1`, the pIC50 (HepG2 [2]) was 4.87 and the pIC50 (Bel-7402 [3]) was 5.04.

For `O=S(=O)(c1ccccc1)c1c(OCC#CCO)no[n+]1[O-]`, the Activity [1] was “Toxic” and the “growth inhibition (GI)” value (Bel-7402 [4]) was “Active”.

In the case of `CC1(C)[C@@H](O)CC[C@]2(C)[C@H]3C(=O)C=C4[C@@H]5C[C@@](C)(C(=O)NCCOc6no[n+]([O-])c6S(=O)(=O)c6ccccc6)CC[C@]5(C)CC[C@@]4(C)[C@]3(C)CC[C@@H]12`, the pIC50 (HepG2 [2]) was 5.13 and the pIC50 (Bel-7402 [3]) was 5.61.

For `CC1(C)[C@@H](O)CC[C@]2(C)[C@H]3C(=O)C=C4[C@@H]5C[C@@](C)(C(=O)O)CC[C@]5(C)CC[C@@]4(C)[C@]3(C)CC[C@@H]12` [ENOXOLONE], the pIC50 (HepG2 [2]) was less than 4.30 and the pIC50 (Bel-7402 [3]) was less than 4.30.

In the case of `O=S(=O)(c1ccccc1)c1c(OC/C=C/CO)no[n+]1[O-]`, the Activity [1] was “Toxic” and the “growth inhibition (GI)” value (Bel-7402 [4]) was “Active”.

With `CC1(C)[C@@H](O)CC[C@]2(C)[C@H]3C(=O)C=C4[C@@H]5C[C@@](C)(C(=O)NCC(=O)OCCOc6no[n+]([O-])c6S(=O)(=O)c6ccccc6)CC[C@]5(C)CC[C@@]4(C)[C@]3(C)CC[C@@H]12` the pIC50 (HepG2 [2]) was 5.04 and the pIC50 (Bel-7402 [3]) was 5.86.

For `CC(=O)O[C@H]1CC[C@]2(C)[C@H]3C(=O)C=C4[C@@H]5C[C@@](C)(C(=O)OCC#CCOc6no[n+]([O-])c6S(=O)(=O)c6ccccc6)CC[C@]5(C)CC[C@@]4(C)[C@]3(C)CC[C@H]2C1(C)C`, the pIC50 (HepG2 [2]) was 5.12 and the pIC50 (Bel-7402 [3]) was 4.83.

Work on `CC1(C)[C@@H](O)CC[C@]2(C)[C@H]3C(=O)C=C4[C@@H]5C[C@@](C)(C(=O)NCC(=O)OCCCCOc6no[n+]([O-])c6S(=O)(=O)c6ccccc6)CC[C@]5(C)CC[C@@]4(C)[C@]3(C)CC[C@@H]12` yielded an inhibition at 24 h, 10 µM [1] of less than 18%, a pIC50 (HepG2 [2]) of 5.17 and a pIC50 (Bel-7402 [3]) of 6.60. The inhibition of growth at 10 µM (Bel-7402 [4]) was greater than 83.5%, the Activity (HepG2 [5]) was “Active” and the Activity (Bel-7402 [6]) was “Active”. For the same compound, the Activity [7] was “Non-toxic”, the “growth inhibition (GI)” value (Bel-7402 [8]) was “inactive” and the Activity (Bel-7402 [9]) was “inactive”. The “growth inhibition (GI)” value (Bel-7402 [10]) was “inactive” and the Activity (Bel-7402 [11]) was “inactive”.

For `COC(=O)[C@@]1(C)CC[C@]2(C)CC[C@]3(C)C(=CC(=O)[C@@H]4[C@@]5(C)CC[C@H](OC(=O)CCC(=O)OCCOCCOc6no[n+]([O-])c6S(=O)(=O)c6ccccc6)C(C)(C)[C@@H]5CC[C@]43C)[C@@H]2C1`, the pIC50 (HepG2 [2]) was 4.80 and the pIC50 (Bel-7402 [3]) was 4.70.

With `COC(=O)[C@@]1(C)CC[C@]2(C)CC[C@]3(C)C(=CC(=O)[C@@H]4[C@@]5(C)CC[C@H](OC(=O)CCC(=O)OCCCCOc6no[n+]([O-])c6S(=O)(=O)c6ccccc6)C(C)(C)[C@@H]5CC[C@]43C)[C@@H]2C1` the pIC50 (HepG2 [2]) was 4.44 and the pIC50 (Bel-7402 [3]) was 5.09.

For `COC(=O)[C@@]1(C)CC[C@]2(C)CC[C@]3(C)C(=CC(=O)[C@@H]4[C@@]5(C)CC[C@H](OC(=O)CCC(=O)OCC#CCOc6no[n+]([O-])c6S(=O)(=O)c6ccccc6)C(C)(C)[C@@H]5CC[C@]43C)[C@@H]2C1`, the pIC50 (HepG2 [2]) was 4.94 and the pIC50 (Bel-7402 [3]) was 4.87.

For `CC(O)CCOc1no[n+]([O-])c1S(=O)(=O)c1ccccc1` (centres undefined), the Activity [1] was “Toxic” and the “growth inhibition (GI)” value (Bel-7402 [4]) was “Active”.

For `COC(=O)[C@@]1(C)CC[C@]2(C)CC[C@]3(C)C(=CC(=O)[C@@H]4[C@@]5(C)CC[C@H](OC(=O)CCC(=O)OCCOc6no[n+]([O-])c6S(=O)(=O)c6ccccc6)C(C)(C)[C@@H]5CC[C@]43C)[C@@H]2C1`, the pIC50 (HepG2 [2]) was 4.74 and the pIC50 (Bel-7402 [3]) was 5.11.

In the case of `O=S(=O)(c1ccccc1)c1c(OCCCCO)no[n+]1[O-]`, the Activity [1] was “Toxic” and the “growth inhibition (GI)” value (Bel-7402 [4]) was “Active”.

`CC(=O)O[C@H]1CC[C@]2(C)[C@H]3C(=O)C=C4[C@@H]5C[C@@](C)(C(=O)OCCOCCOc6no[n+]([O-])c6S(=O)(=O)c6ccccc6)CC[C@]5(C)CC[C@@]4(C)[C@]3(C)CC[C@H]2C1(C)C` showed a pIC50 (HepG2 [2]) of 4.50 and a pIC50 (Bel-7402 [3]) of 4.67.

For `CC(=O)O[C@H]1CC[C@]2(C)[C@H]3C(=O)C=C4[C@@H]5C[C@@](C)(C(=O)NCCOc6no[n+]([O-])c6S(=O)(=O)c6ccccc6)CC[C@]5(C)CC[C@@]4(C)[C@]3(C)CC[C@H]2C1(C)C`, the pIC50 (HepG2 [2]) was 4.62 and the pIC50 (Bel-7402 [3]) was 4.85.
